Experimental data from ChEMBL document CHEMBL1671684, “In vitro resistance profile of the hepatitis C virus NS3/4A protease inhibitor TMC435” (Antimicrob Agents Chemother, 2010).
pEC50: −log10 of the molar value.

Key:
Hepatitis C virus [1] = test: Ratio of EC50 for Hepatitis C virus subtype 1b expressing NS3 D168Y mutant to EC50 for Hepatitis C virus subtype 1b expressing WT NS3 infected in HuH7 cells after 48 hrs by luciferase reporter assay; type: functional, Hepacivirus hominis, genotype 1b, Huh-7
How it was run: (§1)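 Transient replicon assay: site-directed single or multiple NS3 mutations engineered into genotype 1b (con1, clone ET) subgenomic bicistronic replicon with luciferase reporter and adaptive mutations E1202G, T1280I, K1846T. Huh7-lunet cells electroporated with 10 μg wild-type or mutant replicon RNA, seeded 4,000 cells/well with nine-point inhibitor dilution; 48 h, 37°C, 5% CO2; luminescence read-out. EC50 as median of individual experiments; fold change versus parental replicon EC50.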

Hepatitis C virus [2] = test: Ratio of EC50 for Hepatitis C virus subtype 1b expressing NS3 V36L mutant to EC50 for Hepatitis C virus subtype 1b expressing WT NS3 infected in HuH7 cells after 48 hrs by luciferase reporter assay; type: functional, Hepacivirus hominis, genotype 1b, Huh-7; how it was run: as §1
Hepatitis C virus [3] = test: Antiviral activity against Hepatitis C virus subtype 1b expressing NS3 R155Q mutant infected in HuH7 cells after 48 hrs by luciferase reporter assay; type: functional, organism-based, Hepacivirus hominis; details: genotype 1b, Huh-7, 48 h
How it was run: (§2)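 Genotype 1b con1 subgenomic bicistronic replicon (clone ET) with luciferase reporter and adaptive mutations E1202G, T1280I, K1846T, carrying site-directed NS3 single or double mutations. 10 μg wild-type or mutant replicon RNA electroporated into Huh7-lunet cells, seeded 4,000 cells/well over a nine-point inhibitor dilution series, 48 h at 37°C, 5% CO2, then luminescence read. EC50 taken as median of individual experiments; fold change relative to parental replicon EC50.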

Hepatitis C virus [4] = test: Ratio of EC50 for Hepatitis C virus subtype 1b expressing NS3 A156S mutant to EC50 for Hepatitis C virus subtype 1b expressing WT NS3 infected in HuH7 cells after 48 hrs by luciferase reporter assay; type: functional, Hepacivirus hominis, genotype 1b, Huh-7; how it was run: as §2
Hepatitis C virus [5] = test: Antiviral activity against Hepatitis C virus subtype 1b expressing NS3 V36M mutant infected in HuH7 cells after 48 hrs by luciferase reporter assay; type: functional, organism-based, Hepacivirus hominis; details: genotype 1b, Huh-7, 48 h; how it was run: as §2
Hepatitis C virus [6] = test: Ratio of EC50 for Hepatitis C virus subtype 1b expressing NS3 D168T mutant to EC50 for Hepatitis C virus subtype 1b expressing WT NS3 infected in HuH7 cells after 48 hrs by luciferase reporter assay; type: functional, Hepacivirus hominis, genotype 1b, Huh-7; how it was run: as §1
Hepatitis C virus [7] = test: Ratio of EC50 for Hepatitis C virus subtype 1b expressing NS3 R155K mutant to EC50 for Hepatitis C virus subtype 1b expressing WT NS3 infected in HuH7 cells after 48 hrs by luciferase reporter assay; type: functional, Hepacivirus hominis, genotype 1b, Huh-7; how it was run: as §1
Hepatitis C virus [8] = test: Antiviral activity against Hepatitis C virus subtype 1b expressing NS3 F43S mutant infected in HuH7 cells after 48 hrs by luciferase reporter assay; type: functional, organism-based, Hepacivirus hominis; details: genotype 1b, Huh-7, 48 h; how it was run: as §2
Hepatitis C virus [9] = test: Ratio of EC50 for Hepatitis C virus subtype 1b expressing NS3 Q80R mutant to EC50 for Hepatitis C virus subtype 1b expressing WT NS3 infected in HuH7 cells after 48 hrs by luciferase reporter assay; type: functional, Hepacivirus hominis, genotype 1b, Huh-7; how it was run: as §1
Hepatitis C virus [10] = test: Ratio of EC50 for Hepatitis C virus subtype 1b expressing NS3 V36 M mutant to EC50 for Hepatitis C virus subtype 1b expressing WT NS3 infected in HuH7 cells after 48 hrs by luciferase reporter assay; type: functional, Hepacivirus hominis, genotype 1b, Huh-7; how it was run: as §1
Hepatitis C virus [11] = test: Ratio of EC50 for Hepatitis C virus subtype 1b expressing NS3 A156G mutant to EC50 for Hepatitis C virus subtype 1b expressing WT NS3 infected in HuH7 cells after 48 hrs by luciferase reporter assay; type: functional, Hepacivirus hominis, genotype 1b, Huh-7; how it was run: as §2
Hepatitis C virus [12] = test: Antiviral activity against Hepatitis C virus subtype 1b expressing NS3 Q80K mutant infected in HuH7 cells after 48 hrs by luciferase reporter assay; type: functional, organism-based, Hepacivirus hominis; details: genotype 1b, Huh-7, 48 h; how it was run: as §2
Hepatitis C virus [13] = test: Antiviral activity against Hepatitis C virus subtype 1b expressing NS3 A156G mutant infected in HuH7 cells after 48 hrs by luciferase reporter assay; type: functional, organism-based, Hepacivirus hominis; details: genotype 1b, Huh-7, 48 h; how it was run: as §2
Hepatitis C virus [14] = test: Ratio of EC50 for Hepatitis C virus subtype 1b expressing NS3 R155T mutant to EC50 for Hepatitis C virus subtype 1b expressing WT NS3 infected in HuH7 cells after 48 hrs by luciferase reporter assay; type: functional, Hepacivirus hominis, genotype 1b, Huh-7; how it was run: as §1
Hepatitis C virus [15] = test: Antiviral activity against Hepatitis C virus subtype 1b expressing NS3 R155G mutant infected in HuH7 cells after 48 hrs by luciferase reporter assay; type: functional, organism-based, Hepacivirus hominis; details: genotype 1b, Huh-7, 48 h; how it was run: as §2
Hepatitis C virus [16] = test: Antiviral activity against Hepatitis C virus subtype 1b expressing NS3 Q80G mutant infected in HuH7 cells after 48 hrs by luciferase reporter assay; type: functional, organism-based, Hepacivirus hominis; details: genotype 1b, Huh-7, 48 h; how it was run: as §2
Hepatitis C virus [17] = test: Antiviral activity against Hepatitis C virus subtype 1b expressing NS3 R109K mutant infected in HuH7 cells after 48 hrs by luciferase reporter assay; type: functional, organism-based, Hepacivirus hominis; details: genotype 1b, Huh-7, 48 h; how it was run: as §2
Hepatitis C virus [18] = test: Antiviral activity against Hepatitis C virus subtype 1b expressing NS3 Q80K and R155K mutant infected in HuH7 cells after 48 hrs by luciferase reporter assay; type: functional, organism-based, Hepacivirus hominis; details: genotype 1b, Huh-7, 48 h; how it was run: as §2
Hepatitis C virus [19] = test: Ratio of EC50 for Hepatitis C virus subtype 1b expressing NS3 F43S and D168E mutant to EC50 for Hepatitis C virus subtype 1b expressing WT NS3 infected in HuH7 cells after 48 hrs by luciferase reporter assay; type: functional, Hepacivirus hominis, genotype 1b, Huh-7; how it was run: as §1
Hepatitis C virus [20] = test: Antiviral activity against Hepatitis C virus subtype 1b expressing NS3 D168I mutant infected in HuH7 cells after 48 hrs by luciferase reporter assay; type: functional, organism-based, Hepacivirus hominis; details: genotype 1b, Huh-7, 48 h; how it was run: as §2
Hepatitis C virus [21] = test: Antiviral activity against Hepatitis C virus subtype 1b expressing NS3 Q80H mutant infected in HuH7 cells after 48 hrs by luciferase reporter assay; type: functional, organism-based, Hepacivirus hominis; details: genotype 1b, Huh-7, 48 h; how it was run: as §2
Hepatitis C virus [22] = test: Antiviral activity against Hepatitis C virus subtype 1b expressing NS3 D168G mutant infected in HuH7 cells after 48 hrs by luciferase reporter assay; type: functional, organism-based, Hepacivirus hominis; details: genotype 1b, Huh-7, 48 h; how it was run: as §2
Hepatitis C virus [23] = test: Ratio of EC50 for Hepatitis C virus subtype 1b expressing NS3 F43V mutant to EC50 for Hepatitis C virus subtype 1b expressing WT NS3 infected in HuH7 cells after 48 hrs by luciferase reporter assay; type: functional, Hepacivirus hominis, genotype 1b, Huh-7; how it was run: as §1
Hepatitis C virus [24] = test: Antiviral activity against Hepatitis C virus subtype 1b expressing NS3 F43S and D168E mutant infected in HuH7 cells after 48 hrs by luciferase reporter assay; type: functional, organism-based, Hepacivirus hominis; details: genotype 1b, Huh-7, 48 h; how it was run: as §2
Hepatitis C virus [25] = test: Antiviral activity against Hepatitis C virus subtype 1b expressing NS3 Q80H and D168E mutant infected in HuH7 cells after 48 hrs by luciferase reporter assay; type: functional, organism-based, Hepacivirus hominis; details: genotype 1b, Huh-7, 48 h; how it was run: as §2
Hepatitis C virus [26] = test: Antiviral activity against Hepatitis C virus subtype 1b expressing NS3 Q80R and D168E mutant infected in HuH7 cells after 48 hrs by luciferase reporter assay; type: functional, organism-based, Hepacivirus hominis; details: genotype 1b, Huh-7, 48 h; how it was run: as §2
Hepatitis C virus [27] = test: Ratio of EC50 for Hepatitis C virus subtype 1b expressing NS3 D168V mutant to EC50 for Hepatitis C virus subtype 1b expressing WT NS3 infected in HuH7 cells after 48 hrs by luciferase reporter assay; type: functional, Hepacivirus hominis, genotype 1b, Huh-7; how it was run: as §1
Hepatitis C virus [28] = test: Antiviral activity against Hepatitis C virus subtype 1b expressing NS3 F43S and Q80R mutant infected in HuH7 cells after 48 hrs by luciferase reporter assay; type: functional, organism-based, Hepacivirus hominis; details: genotype 1b, Huh-7, 48 h; how it was run: as §2
Hepatitis C virus [29] = test: Ratio of EC50 for Hepatitis C virus subtype 1b expressing NS3 Q80R and R155K mutant to EC50 for Hepatitis C virus subtype 1b expressing WT NS3 infected in HuH7 cells after 48 hrs by luciferase reporter assay; type: functional, Hepacivirus hominis, genotype 1b, Huh-7; how it was run: as §1
Hepatitis C virus [30] = test: Ratio of EC50 for Hepatitis C virus subtype 1b expressing NS3 F43I mutant to EC50 for Hepatitis C virus subtype 1b expressing WT NS3 infected in HuH7 cells after 48 hrs by luciferase reporter assay; type: functional, Hepacivirus hominis, genotype 1b, Huh-7; how it was run: as §1
Hepatitis C virus [31] = test: Antiviral activity against Hepatitis C virus subtype 1b expressing NS3 V36A mutant infected in HuH7 cells after 48 hrs by luciferase reporter assay; type: functional, organism-based, Hepacivirus hominis; details: genotype 1b, Huh-7, 48 h; how it was run: as §2

Structure (SMILES)	Ratio EC50 (Hepatitis C virus [1])	Ratio EC50 (Hepatitis C virus [2])	pEC50 (Hepatitis C virus [3])	Ratio EC50 (Hepatitis C virus [4])	pEC50 (Hepatitis C virus [5])	Ratio EC50 (Hepatitis C virus [6])	Ratio EC50 (Hepatitis C virus [7])	pEC50 (Hepatitis C virus [8])	Ratio EC50 (Hepatitis C virus [9])	Ratio EC50 (Hepatitis C virus [10])	Ratio EC50 (Hepatitis C virus [11])	pEC50 (Hepatitis C virus [12])	pEC50 (Hepatitis C virus [13])	Ratio EC50 (Hepatitis C virus [14])	pEC50 (Hepatitis C virus [15])	pEC50 (Hepatitis C virus [16])	pEC50 (Hepatitis C virus [17])	pEC50 (Hepatitis C virus [18])	Ratio EC50 (Hepatitis C virus [19])	pEC50 (Hepatitis C virus [20])	also measured
CCC[C@H](NC(=O)[C@@H]1[C@H]2CCC[C@H]2CN1C(=O)[C@@H](NC(=O)[C@@H](NC(=O)c1cnccn1)C1CCCCC1)C(C)(C)C)C(=O)C(=O)NC1CC1 [TELAPREVIR]	1.2	3.1	6.24	20	6.05	1	10	6.13	0.6	10	0.6	6.83	7.24	74	5.02	6.69	7.18	5.53	–	–	–
COc1ccc2c(O[C@@H]3C[C@H]4C(=O)N[C@]5(C(=O)NS(=O)(=O)C6CC6)C[C@H]5/C=C\CCCCN(C)C(=O)[C@@H]4C3)cc(-c3nc(C(C)C)cs3)nc2c1C [SIMEPREVIR]	666	1.7	7.68	0.3	7.70	308	30	7.08	6.9	2	16	7.21	6.69	24	6.46	7.66	7.96	5.33	694	4.63	pEC50 (Hepatitis C virus [21]): 7.39; pEC50 (Hepatitis C virus [22]): 7.38; Ratio EC50 (Hepatitis C virus [23]): 99; pEC50 (Hepatitis C virus [24]): 5.44; pEC50 (Hepatitis C virus [25]): 5.87; pEC50 (Hepatitis C virus [26]): 5.23; Ratio EC50 (Hepatitis C virus [27]): 2591; pEC50 (Hepatitis C virus [28]): 5.74; Ratio EC50 (Hepatitis C virus [29]): 270; Ratio EC50 (Hepatitis C virus [30]): 89; pEC50 (Hepatitis C virus [31]): 7.47
CC(C)(C)NC(=O)N[C@H](C(=O)N1C[C@H]2[C@@H]([C@H]1C(=O)NC(CC1CCC1)C(=O)C(N)=O)C2(C)C)C(C)(C)C (stereo partly specified) [BOCEPREVIR]	2.4	1.6	6.76	3.5	6.66	1.1	4.7	6.48	0.5	1.8	2.1	7.03	7.19	51	5.35	6.90	7.48	5.97	3.2	6.55	pEC50 (Hepatitis C virus [21]): 7.11; pEC50 (Hepatitis C virus [22]): 7.20; Ratio EC50 (Hepatitis C virus [23]): 2.4; pEC50 (Hepatitis C virus [24]): 6.38; pEC50 (Hepatitis C virus [25]): 7.70; pEC50 (Hepatitis C virus [26]): 7.21; Ratio EC50 (Hepatitis C virus [27]): 0.5; pEC50 (Hepatitis C virus [28]): 5.81; Ratio EC50 (Hepatitis C virus [29]): 2.7; Ratio EC50 (Hepatitis C virus [30]): 1.1; pEC50 (Hepatitis C virus [31]): 5.84
COc1ccc2c(O[C@@H]3C[C@H]4C(=O)N[C@]5(C(=O)O)C[C@H]5/C=C\CCCCC[C@H](NC(=O)OC5CCCC5)C(=O)N4C3)cc(-c3csc(NC(C)C)n3)nc2c1 [CILUPREVIR]	2488	1	6.61	2.8	8.62	844	496	9.00	1.6	1.2	12	9.00	7.66	562	6.00	8.52	8.85	6.15	12	4.68	pEC50 (Hepatitis C virus [21]): 8.92; pEC50 (Hepatitis C virus [22]): 7.46; Ratio EC50 (Hepatitis C virus [23]): 0.5; pEC50 (Hepatitis C virus [24]): 8.24; pEC50 (Hepatitis C virus [25]): 7.28; pEC50 (Hepatitis C virus [26]): 7.06; Ratio EC50 (Hepatitis C virus [27]): 3213; pEC50 (Hepatitis C virus [28]): 9.40; Ratio EC50 (Hepatitis C virus [29]): 772; Ratio EC50 (Hepatitis C virus [30]): 0.5; pEC50 (Hepatitis C virus [31]): 9.00
